Laboratory results taken from publication PMC3308013 (Journal of Immunology (Baltimore, Md. : 1950), 2011).
pIC50: −log10 of the molar value. Where no end group is shown, it is not given here.

Each sequence was assayed against H-2 Db (Mus musculus, UniProt P01899) (assay: MHC peptide binding competition assay, purified H-2 Db).
H-2 Db, sequence (P01899 25-362): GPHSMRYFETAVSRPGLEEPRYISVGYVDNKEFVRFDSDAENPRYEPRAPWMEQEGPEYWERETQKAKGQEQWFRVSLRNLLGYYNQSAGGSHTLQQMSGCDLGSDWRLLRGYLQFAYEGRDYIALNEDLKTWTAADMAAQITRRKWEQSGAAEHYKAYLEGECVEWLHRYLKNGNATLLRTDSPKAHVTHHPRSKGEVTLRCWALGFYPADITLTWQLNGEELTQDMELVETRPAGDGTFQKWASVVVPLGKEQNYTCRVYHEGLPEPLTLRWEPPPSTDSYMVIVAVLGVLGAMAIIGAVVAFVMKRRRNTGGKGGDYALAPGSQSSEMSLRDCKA
H-2 Db, sequence (P61769 21-119, further chain): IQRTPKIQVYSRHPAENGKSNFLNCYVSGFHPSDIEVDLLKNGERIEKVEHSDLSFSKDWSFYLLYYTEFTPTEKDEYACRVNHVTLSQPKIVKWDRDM
In short: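 Peptides radiolabelled by chloramine T; 1–10 nM label co-incubated at room temperature for 2 d with 1 μM to 1 nM purified H-2 Db, 1–3 μM human β2-microglobulin and protease inhibitors. Complexes captured on 28-14-8s Ab-coated plates; bound cpm counted. Test peptide at six concentrations over a 100,000-fold range, ≥3 independent assays; IC50 = concentration giving 50% inhibition of label binding.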
In the case of AAIENYVRF [AAIENYVRF], the pIC50 was 7.42. For AVCINNTFL [AVCINNTFL], the pIC50 was 6.35. Work on FAFVNAAHA [FAFVNAAHA] yielded a pIC50 of 8.31. FGLLNYALV [FGLLNYALV] showed a pIC50 of 9.00. FLPRLGTEL [FLPRLGTEL] was tested, and the pIC50 was 5.52. GAMRAVVPI [GAMRAVVPI] gave a pIC50 of 6.30. LAVVLWSLL [LAVVLWSLL] showed a pIC50 of 5.56. SARMLGDVM [SARMLGDVM] was tested, and the pIC50 was 5.04. With WMKMNQTLL [WMKMNQTLL] the pIC50 was 6.88. YQPLLSNTL [YQPLLSNTL] gave a pIC50 of 5.29. YSVENVGLL [YSVENVGLL] was tested, and the pIC50 was 8.72.

These sequences were tested against H-2 Kb (Mus musculus, UniProt P01901) (assay: MHC peptide binding competition assay, purified H-2 Kb).
H-2 Kb, sequence (P01901 22-369): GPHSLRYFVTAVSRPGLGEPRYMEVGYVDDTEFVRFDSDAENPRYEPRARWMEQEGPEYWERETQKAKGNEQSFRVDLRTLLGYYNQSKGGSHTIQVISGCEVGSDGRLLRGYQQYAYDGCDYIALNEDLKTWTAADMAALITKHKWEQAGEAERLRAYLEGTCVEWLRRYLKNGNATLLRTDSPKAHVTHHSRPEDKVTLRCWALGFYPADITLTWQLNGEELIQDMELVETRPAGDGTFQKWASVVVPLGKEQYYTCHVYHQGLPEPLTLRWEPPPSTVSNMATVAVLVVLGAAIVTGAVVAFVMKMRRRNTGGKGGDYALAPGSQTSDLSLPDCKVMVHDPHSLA
H-2 Kb, sequence (P61769 21-119 partner): as the sequence (P61769 21-119, further chain) above
For GAINFINL [GAINFINL], the pIC50 was 8.21. INNTFLHL [INNTFLHL] was tested, and the pIC50 was 8.70. LGYAYINS [LGYAYINS] gave a pIC50 of 8.00. In the case of QTFDFGRL [QTFDFGRL], the pIC50 was 8.68. SFYRFLFA [SFYRFLFA] showed a pIC50 of 7.19. With YRFLFAFL [YRFLFAFL] the pIC50 was 8.27.
